Reference: ChEMBL document CHEMBL1137507, “Discovery, synthesis, and structure-activity studies of tetrazole based growth hormone secretagogues” (Bioorg Med Chem Lett, 2007)

Key:
[1] = target: T1, Growth hormone secretagogue receptor type 1 (Homo sapiens, UniProt Q92847); experiment: Displacement of [125I]ghrelin from human GHSR1a after 1 hr
Summary of the method: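 Membranes (0.5 ug) from RAGE-based GHSR1a-expressing cells incubated 1 h with 0.02 nM [125I]ghrelin in 25 mM Hepes pH 7.2, 10 mM MgCl2, 2 mM EGTA, 0.1% BSA across a 12-point compound dose range; filtration over polyethylenimine-coated GFB plates, scintillation counting; four-parameter logistic fit, Ki via Cheng-Prusoff; typically tested on three separate occasions.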

[2] = target: T1, Growth hormone secretagogue receptor type 1; experiment: Agonist activity at human GHS receptor expressed in H4 glioma cells assessed as intracellular calcium concentration by FLIPR assay; assay type: functional, cell-based
[3] = target: Growth hormone secretagogue receptor type 1 (Rattus norvegicus) (UniProt O08725); experiment: Agonist activity at GHS receptor in intravenously dosed anesthetized Wistar rat after 15 mins; assay type: functional, organism-based
Sequence of Growth hormone secretagogue receptor type 1 (Rattus norvegicus) (O08725 whole entry): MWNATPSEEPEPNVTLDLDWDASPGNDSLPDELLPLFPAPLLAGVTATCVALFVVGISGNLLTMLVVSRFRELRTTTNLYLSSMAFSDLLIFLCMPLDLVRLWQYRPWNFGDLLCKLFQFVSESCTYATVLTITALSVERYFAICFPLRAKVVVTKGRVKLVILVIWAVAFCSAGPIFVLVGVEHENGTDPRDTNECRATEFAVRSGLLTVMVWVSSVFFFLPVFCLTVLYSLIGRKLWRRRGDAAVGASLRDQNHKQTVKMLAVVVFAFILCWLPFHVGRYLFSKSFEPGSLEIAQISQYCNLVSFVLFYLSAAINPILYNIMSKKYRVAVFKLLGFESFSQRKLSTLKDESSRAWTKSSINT

[4] = system: Canis familiaris; experiment: Effect on GH level in Beagle dog at 10 mg/kg, po; assay type: functional, Canis lupus familiaris
Summary of the method: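 Beagle dogs dosed orally at 10 mg/kg alongside vehicle controls; plasma GH followed to 120 min post-dose, read-out as mean peak GH level in ng/mL.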

[5] = Oral bioavailability in dog; assay type: ADME, organism-based, Canis lupus familiaris; details: in vivo
[6] = Oral bioavailability in rat; assay type: ADME, organism-based; details: in vivo

T1 sequence (Q92847 whole entry): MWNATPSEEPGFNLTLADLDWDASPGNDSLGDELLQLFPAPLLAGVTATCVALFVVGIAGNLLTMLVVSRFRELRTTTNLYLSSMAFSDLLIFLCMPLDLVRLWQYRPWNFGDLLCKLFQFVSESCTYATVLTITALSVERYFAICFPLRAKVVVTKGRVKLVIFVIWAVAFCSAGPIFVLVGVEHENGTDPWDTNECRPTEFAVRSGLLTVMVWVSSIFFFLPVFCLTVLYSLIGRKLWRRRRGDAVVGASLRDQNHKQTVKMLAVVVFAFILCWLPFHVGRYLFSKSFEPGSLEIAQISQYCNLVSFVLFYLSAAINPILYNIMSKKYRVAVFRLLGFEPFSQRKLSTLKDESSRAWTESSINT

SMILES | Ki [1] | EC50 [2] | ED50 [3] | Activity [4] | bioavailability [5] | bioavailability [6]
CC(C)(N)C(=O)N[C@H](COCc1ccccc1)c1nnnn1CC1CN(S(C)(=O)=O)c2ccccc21 (some centres not stated) | 1590 nM | 147 nM | – | – | – | –
CC(C)(N)C(=O)N[C@H](COCc1ccccc1)c1nnn(C/C=C/c2ccccc2)n1 | > 5000 nM | 517 nM | – | – | – | –
COC(=O)CCn1nnnc1[C@@H](COCc1ccccc1)NC(=O)C(C)(C)N | 3380 nM | 43 nM | – | – | – | –
CN(c1ccccc1CCCn1nnc([C@@H](COCc2ccccc2)NC(=O)C(C)(C)N)n1)S(C)(=O)=O | 2390 nM | 107 nM | – | – | – | –
CC(C)(N)C(=O)N[C@H](COCc1ccccc1)c1nnn(CCc2cc3ccccc3n2S(C)(=O)=O)n1 | 1270 nM | 150 nM | – | – | – | –
CC(C)(N)C(=O)N[C@H](COCc1ccccc1)c1nnnn1CCCc1ccccc1 | 200 nM | 17 nM | – | – | – | –
CC(C)(N)C(=O)N[C@H](COCc1ccccc1)c1nnnn1Cc1ccccc1 | 1900 nM | 99 nM | – | – | – | –
CC(C)(N)C(=O)N[C@H](COCc1ccccc1)c1nnn(Cc2ccccc2NS(C)(=O)=O)n1 | > 5000 nM | 426 nM | – | – | – | –
COC(=O)C(c1ccccc1)n1nnc([C@@H](COCc2ccccc2)NC(=O)C(C)(C)N)n1 (some centres not stated) | > 5000 nM | 3170 nM | – | – | – | –
CC(C)(N)C(=O)N[C@H](COCc1ccccc1)c1nnnn1CCC(=O)NCc1ccccc1 | 1070 nM | 51 nM | – | – | – | –
CC(C)(N)C(=O)N[C@H](COCc1ccccc1)c1nnn(CCc2ccccc2NS(C)(=O)=O)n1 | 2660 nM | 4110 nM | – | – | – | –
CN(c1ccccc1CCCn1nnnc1[C@@H](COCc1ccccc1)NC(=O)C(C)(C)N)S(C)(=O)=O | 1720 nM | 14 nM | – | – | – | –
CC(C)(N)C(=O)N[C@H](COCc1ccccc1)c1nnnn1CCc1ccccc1NS(C)(=O)=O | 2200 nM | 67 nM | – | – | – | –
CC(C)(N)C(=O)N[C@H](COCc1ccccc1)c1nnnn1CCc1cc2ccccc2n1S(C)(=O)=O | 970 nM | 4 nM | > 0.0174 µmol/kg | – | – | –
COC(=O)CCCn1nnnc1[C@@H](COCc1ccccc1)NC(=O)C(C)(C)N | 2380 nM | 55 nM | – | – | – | –
CC(C)(N)C(=O)N[C@H](COCc1ccccc1)c1nnnn1CC#N | 4170 nM | 29 nM | – | – | – | –
CC(C)(N)C(=O)N[C@H](COCc1ccccc1)c1nnnn1CCCCC#N | 3120 nM | 35 nM | – | – | – | –
COC(=O)C(c1ccccc1)n1nnnc1[C@@H](COCc1ccccc1)NC(=O)C(C)(C)N (some centres not stated) | 470 nM | 20 nM | – | – | – | –
CC(C)(N)C(=O)N[C@H](COCc1ccccc1)c1nnn(Cc2cccc(NS(C)(=O)=O)c2)n1 | > 5000 nM | 868 nM | – | – | – | –

SMILES | Ki [1] | EC50 [2] | ED50 [3] | Activity [4] | bioavailability [5] | bioavailability [6]
CC(C)(N)C(=O)N[C@H](COCc1ccccc1)c1nnn(CC2Cc3ccccc3N2S(C)(=O)=O)n1 (some centres not stated) | > 5000 nM | 546 nM | – | – | – | –
CC(C)(N)C(=O)N[C@H](COCc1ccccc1)c1nnnn1Cc1cccc(NS(C)(=O)=O)c1 | > 5000 nM | 116 nM | – | – | – | –
CC(C)(N)C(=O)N[C@H](COCc1ccccc1)c1nnn(CCCCC#N)n1 | > 5000 nM | 1860 nM | – | – | – | –
CC(C)(N)C(=O)N[C@H](COCc1ccccc1)c1nnnn1Cc1ccccc1NS(C)(=O)=O | 4450 nM | 390 nM | – | – | – | –
CC(C)(N)C(=O)N[C@H](COCc1ccccc1)c1nnn(Cc2ccc(NS(C)(=O)=O)cc2)n1 | > 5000 nM | 986 nM | – | – | – | –
CC(C)(N)C(=O)N[C@H](COCc1ccccc1)c1nnnn1C/C=C/c1ccccc1 | 190 nM | 12 nM | 0.0264 µmol/kg | – | – | –
CCCCNC(=O)CCCn1nnnc1[C@@H](COCc1ccccc1)NC(=O)C(C)(C)N | 1780 nM | 30 nM | – | – | – | –
COC(=O)CCn1nnnc1[C@@H](Cc1c[nH]c2ccccc12)NC(=O)C(C)(C)N | > 5000 nM | 200 nM | – | – | – | –
CC(C)(N)C(=O)N[C@H](COCc1ccccc1)c1nnnn1CCC(=O)NCCc1ccccc1 | 780 nM | 27 nM | – | – | – | –
CC(C)(N)C(=O)N[C@H](COCc1ccccc1)c1nnnn1Cc1ccc(NS(C)(=O)=O)cc1 | > 5000 nM | 259 nM | – | – | – | –
CC(C)(N)C(=O)N[C@H](COCc1ccccc1)c1nnnn1CCc1nnn[nH]1 | 5000 nM | 347 nM | – | – | – | –
CCCCNC(=O)CCn1nnnc1[C@@H](COCc1ccccc1)NC(=O)C(C)(C)N | 2190 nM | 42 nM | – | – | – | –
CC(C)(N)C(=O)N[C@H](COCc1ccccc1)c1nnnn1CCCCCNS(C)(=O)=O | > 5000 nM | 75 nM | – | – | – | –
CC(C)(N)C(=O)N[C@H](COCc1ccccc1)c1nnnn1CCC#N | 2940 nM | 30 nM | 0.0085 µmol/kg | 30 ng/mL | 76% | 56%
CCCCNC(=O)CCn1nnnc1[C@@H](CCc1ccccc1)NC(=O)C(C)(C)N | 1370 nM | 49 nM | – | – | – | –
CC(C)(N)C(=O)N[C@H](COCc1ccccc1)c1nnn(CC#N)n1 | > 5000 nM | 1520 nM | – | – | – | –
CC(C)(N)C(=O)N[C@H](COCc1ccccc1)c1nnnn1CCC(=O)NCCCc1ccccc1 | 820 nM | 59 nM | – | – | – | –
CC(C)(N)C(=O)N[C@H](COCc1ccccc1)c1nnn(Cc2ccccc2)n1 | 4750 nM | 1120 nM | – | – | – | –
CC(C)(N)C(=O)N[C@H](COCc1ccccc1)c1nnnn1CCCCCNC(=O)OCc1ccccc1 | 320 nM | 10 nM | – | – | – | –
